ChEMBL document CHEMBL5338733, “Heterobifunctional Ligase Recruiters Enable pan-Degradation of Inhibitor of Apoptosis Proteins” (J Med Chem, 2023)
Activity calls are given as the source filed them. No cut-off for these calls is given here.

What was measured:
[1] = target: T1, von Hippel-Lindau disease tumor suppressor/Baculoviral IAP repeat-containing protein 2 (Homo sapiens) (UniProt Q13490+P40337); test: PROTAC activity at VHL/IAP in human MM1.S cells assessed as induction of cIAP1 degradation incubated for 16 hrs by western blot analysis; format: cell-based
T1 sequence (P40337 whole entry, looked up): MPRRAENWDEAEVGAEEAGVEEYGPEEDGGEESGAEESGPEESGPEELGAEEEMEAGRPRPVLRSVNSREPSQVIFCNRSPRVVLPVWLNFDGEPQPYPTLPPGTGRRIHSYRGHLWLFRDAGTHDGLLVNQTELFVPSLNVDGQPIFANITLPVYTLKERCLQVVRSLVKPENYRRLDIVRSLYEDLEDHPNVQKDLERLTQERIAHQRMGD
T1 sequence (Q13490 whole entry, looked up): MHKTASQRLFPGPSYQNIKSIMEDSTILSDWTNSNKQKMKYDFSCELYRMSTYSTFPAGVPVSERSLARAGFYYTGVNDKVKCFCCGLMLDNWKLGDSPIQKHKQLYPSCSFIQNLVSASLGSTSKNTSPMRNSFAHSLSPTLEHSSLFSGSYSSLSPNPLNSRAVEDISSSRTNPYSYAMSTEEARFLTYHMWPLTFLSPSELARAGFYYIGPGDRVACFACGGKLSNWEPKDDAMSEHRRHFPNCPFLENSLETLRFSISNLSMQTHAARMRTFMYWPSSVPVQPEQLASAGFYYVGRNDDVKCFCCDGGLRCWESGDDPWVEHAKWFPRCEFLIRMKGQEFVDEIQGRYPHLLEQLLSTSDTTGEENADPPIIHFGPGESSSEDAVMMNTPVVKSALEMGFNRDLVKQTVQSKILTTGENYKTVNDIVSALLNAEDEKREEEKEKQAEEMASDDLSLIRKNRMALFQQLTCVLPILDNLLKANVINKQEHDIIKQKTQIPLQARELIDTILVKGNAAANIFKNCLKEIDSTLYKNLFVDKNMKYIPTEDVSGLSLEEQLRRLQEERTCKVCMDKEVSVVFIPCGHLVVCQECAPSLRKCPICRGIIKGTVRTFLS
Outline: (§1)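 MM.1S cells treated 16 h at 0.1 or 1 μM (or concentration series); lysed, SDS-PAGE, PVDF immunoblot, ECL; densitometry normalized to loading control and DMSO; average of ≥3 independent experiments, DC50 from n = 4 repeats where derived.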

[2] = target: T2, von Hippel-Lindau disease tumor suppressor/E3 ubiquitin-protein ligase XIAP (Homo sapiens) (UniProt P98170+P40337); test: PROTAC activity at VHL/IAP in human MM1.S cells assessed as induction of XIAP degradation at 0.1 uM measured after 3 hrs by western blot analysis; format: cell-based
T2 sequence (P40337 whole entry, looked up): as the sequence (P40337 whole entry, looked up) above
T2 sequence (P98170 whole entry, looked up): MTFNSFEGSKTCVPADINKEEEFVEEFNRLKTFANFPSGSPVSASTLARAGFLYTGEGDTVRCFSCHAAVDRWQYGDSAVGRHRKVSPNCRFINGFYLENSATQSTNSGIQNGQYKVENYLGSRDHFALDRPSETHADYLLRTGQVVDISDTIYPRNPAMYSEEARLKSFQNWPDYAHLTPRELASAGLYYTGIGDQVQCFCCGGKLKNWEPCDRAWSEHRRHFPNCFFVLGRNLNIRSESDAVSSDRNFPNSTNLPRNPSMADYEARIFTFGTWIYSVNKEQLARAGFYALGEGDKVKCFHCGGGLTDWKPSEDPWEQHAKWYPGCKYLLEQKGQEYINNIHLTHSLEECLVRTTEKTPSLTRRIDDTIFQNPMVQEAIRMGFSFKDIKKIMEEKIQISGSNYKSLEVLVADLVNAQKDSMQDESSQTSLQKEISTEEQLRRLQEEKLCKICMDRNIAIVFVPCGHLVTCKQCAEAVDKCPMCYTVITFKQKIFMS
Outline: (§2)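 Time course in MM.1S cells at 0.1 μM; protein levels at sampled time points by immunoblot (SDS-PAGE, PVDF, ECL) with densitometry.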

[3] = target: T3, von Hippel-Lindau disease tumor suppressor/Baculoviral IAP repeat-containing protein 3 (Homo sapiens) (UniProt Q13489+P40337); test: PROTAC activity at VHL/IAP in human MM1.S cells assessed as induction of cIAP2 degradation at 0.1 uM measured after 3 hrs by western blot analysis; format: cell-based; outline: as §2
T3 sequence (P40337 whole entry, looked up): as the sequence (P40337 whole entry, looked up) above
T3 sequence (Q13489 whole entry, looked up): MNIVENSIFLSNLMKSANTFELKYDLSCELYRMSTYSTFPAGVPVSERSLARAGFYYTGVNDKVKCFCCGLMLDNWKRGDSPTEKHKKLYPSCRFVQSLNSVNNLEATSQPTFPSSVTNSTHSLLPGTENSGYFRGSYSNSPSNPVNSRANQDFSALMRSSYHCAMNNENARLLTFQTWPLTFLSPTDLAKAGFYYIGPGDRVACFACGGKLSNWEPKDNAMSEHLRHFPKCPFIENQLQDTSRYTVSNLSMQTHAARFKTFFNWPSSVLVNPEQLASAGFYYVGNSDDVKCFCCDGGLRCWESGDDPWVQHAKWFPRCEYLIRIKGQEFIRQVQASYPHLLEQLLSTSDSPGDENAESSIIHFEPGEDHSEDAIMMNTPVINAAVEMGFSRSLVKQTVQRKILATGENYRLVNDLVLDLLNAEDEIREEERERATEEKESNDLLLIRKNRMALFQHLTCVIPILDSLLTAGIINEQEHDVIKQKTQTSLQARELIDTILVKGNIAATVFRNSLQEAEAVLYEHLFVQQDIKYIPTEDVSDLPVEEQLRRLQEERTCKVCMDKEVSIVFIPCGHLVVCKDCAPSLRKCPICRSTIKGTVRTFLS

[4] = target: T2, von Hippel-Lindau disease tumor suppressor/E3 ubiquitin-protein ligase XIAP (Homo sapiens); test: PROTAC activity at VHL/IAP in human MM1.S cells assessed as induction of XIAP degradation at 1 uM incubated for 16 hrs followed by drug wash-out for 72 hrs by western blot analysis; format: cell-based
Outline: (§3)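 MM.1S cells given a single exposure to 1 μM, then compound washed out and protein followed up to 72 h by immunoblot with densitometry.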

[5] = target: T2, von Hippel-Lindau disease tumor suppressor/E3 ubiquitin-protein ligase XIAP (Homo sapiens); test: PROTAC activity at VHL/IAP in human MM1.S cells assessed as induction of XIAP degradation pretreated for 1 hr with ubiquitin-activating inhibitor, MLN7243 followed by incubation with drug for 3 hrs by western blot analysis; format: cell-based
[6] = tested on: NCI-H929; test: Cytotoxicity against human NCI-H929 cells assessed as reduction in cell viability measured after 96 hrs in presence of TNF-alpha by CellTiter-Glo luminescent assay; format: functional, cell-based; details: NCI-H929, 96 h
Outline: (§4)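 Cells seeded with compound at indicated concentrations ± TNF-α 1 ng/mL, incubated 96 h at 37 °C; viability by CellTiter-Glo luminescence, normalized to DMSO control; mean ± SD of biological triplicates. NCI-H929 cultured in RPMI-1640/10% FBS with 2-mercaptoethanol and sodium pyruvate; other lines in RPMI-1640/10% FBS, 37 °C, 5% CO2.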

[7] = target: T3, von Hippel-Lindau disease tumor suppressor/Baculoviral IAP repeat-containing protein 3 (Homo sapiens); test: PROTAC activity at VHL/IAP in human MM1.S cells assessed as induction of cIAP2 degradation pretreated for 1 hr with proteasome inhibitor, MG132 followed by incubation with drug for 3 hrs by western blot analysis; format: cell-based
[8] = tested on: SU-DHL-6; test: Cytotoxicity against human SU-DHL-6 cells assessed as reduction in cell viability measured after 96 hrs in presence of TNF-alpha by CellTiter-Glo luminescent assay; format: functional, cell-based; details: SU-DHL-6, 96 h; outline: as §4
[9] = target: T4, von Hippel-Lindau disease tumor suppressor/IAP (Homo sapiens) (UniProt P98170+Q13489+Q13490+P40337); test: PROTAC activity at VHL/IAP in cIPA2 knock-out human MM1.S cells assessed as induction of VHL30 degradation at 0.1 uM incubated for 16 hrs by western blot analysis; format: cell-based
T4 sequence (P40337 whole entry, looked up): as the sequence (P40337 whole entry, looked up) above
T4 sequence (P98170 whole entry, looked up): as the sequence (P98170 whole entry, looked up) above
T4 sequence (Q13489 whole entry, looked up): as the sequence (Q13489 whole entry, looked up) above
T4 sequence (Q13490 whole entry, looked up): as the sequence (Q13490 whole entry, looked up) above
Outline: (§5)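 Cas9-expressing MM.1S cells transduced with sgRNA against cIAP1, cIAP2 or XIAP (control sgRNA luciferase; ≥95% transduction by FACS at 48 h); treated 0.1 μM for 16 h; VHL30 measured by immunoblot (SDS-PAGE, PVDF, ECL) with densitometry.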

[10] = target: T1, von Hippel-Lindau disease tumor suppressor/Baculoviral IAP repeat-containing protein 2 (Homo sapiens); test: PROTAC activity at VHL/IAP in human MM1.S cells assessed as induction of cIAP1 degradation at 0.1 uM measured after 3 hrs by western blot analysis; format: cell-based; outline: as §2
[11] = target: T4, von Hippel-Lindau disease tumor suppressor/IAP (Homo sapiens); test: PROTAC activity at VHL/IAP in human MM1.S cells assessed as induction of VHL30 degradation at 1 uM incubated for 16 hrs followed by drug wash-out for 72 hrs by western blot analysis; format: cell-based; outline: as §3
[12] = target: T1, von Hippel-Lindau disease tumor suppressor/Baculoviral IAP repeat-containing protein 2 (Homo sapiens); test: PROTAC activity at VHL/IAP in human MM1.S cells assessed as induction of cIAP1 degradation pretreated for 1 hr with proteasome inhibitor, MG132 followed by incubation with drug for 3 hrs by western blot analysis; format: cell-based
[13] = target: T2, von Hippel-Lindau disease tumor suppressor/E3 ubiquitin-protein ligase XIAP (Homo sapiens); test: PROTAC activity at VHL/IAP in human MM1.S cells assessed as induction of XIAP degradation pretreated for 1 hr with proteasome inhibitor, MG132 followed by incubation with drug for 3 hrs by western blot analysis; format: cell-based
[14] = target: T2, von Hippel-Lindau disease tumor suppressor/E3 ubiquitin-protein ligase XIAP (Homo sapiens); test: PROTAC activity at VHL/IAP in human MM1.S cells assessed as induction of XIAP degradation at 1 uM incubated for 16 hrs followed by drug wash-out for 72 hrs and later treated with VHL inhibitor, VH298 by western blot analysis; format: cell-based
[15] = target: T3, von Hippel-Lindau disease tumor suppressor/Baculoviral IAP repeat-containing protein 3 (Homo sapiens); test: PROTAC activity at VHL/IAP in human MM1.S cells assessed as induction of cIAP2 degradation pretreated for 1 hr with ubiquitin-activating inhibitor, MLN7243 followed by incubation with drug for 3 hrs by western blot analysis; format: cell-based
[16] = target: T1, von Hippel-Lindau disease tumor suppressor/Baculoviral IAP repeat-containing protein 2 (Homo sapiens); test: PROTAC activity at VHL/IAP in human MM1.S cells assessed as induction of cIAP1 degradation pretreated for 1 hr with ubiquitin-activating inhibitor, MLN7243 followed by incubation with drug for 3 hrs by western blot analysis; format: cell-based
[17] = target: T2, von Hippel-Lindau disease tumor suppressor/E3 ubiquitin-protein ligase XIAP (Homo sapiens); test: PROTAC activity at VHL/IAP in human MM1.S cells assessed as induction of XIAP degradation at 100 nM incubated for 3 hrs by diaPASEF-based analysis; format: cell-based
Outline: (§6)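 MM.1S cells treated with DMSO or 0.1 μM for 3 h (four biological replicates); urea lysis, reduction/alkylation, LysC then trypsin digestion, diaPASEF on timsTOF Pro2; label-free quantification, missing values imputed from Gaussian distribution, log2 fold change vs DMSO with limma statistics.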

[18] = target: T4, von Hippel-Lindau disease tumor suppressor/IAP (Homo sapiens); test: PROTAC activity at VHL/IAP in cIPA1 knock-out human MM1.S cells assessed as induction of VHL30 degradation at 0.1 uM incubated for 16 hrs by western blot analysis; format: cell-based; outline: as §5
[19] = target: T4, von Hippel-Lindau disease tumor suppressor/IAP (Homo sapiens); test: PROTAC activity at VHL/IAP in human MM1.S cells assessed as induction of VHL30 degradation at 0.1 uM measured after 6 hrs by western blot analysis; format: cell-based; outline: as §2
[20] = target: T4, von Hippel-Lindau disease tumor suppressor/IAP (Homo sapiens); test: PROTAC activity at VHL/IAP in human MM1.S cells assessed as induction of VHL19 degradation at 1 uM incubated for 16 hrs followed by drug wash-out for 72 hrs by western blot analysis; format: cell-based; outline: as §3
[21] = target: T4, von Hippel-Lindau disease tumor suppressor/IAP (Homo sapiens); test: PROTAC activity at VHL/IAP in human MM1.S cells assessed as induction of VHL30 degradation incubated for 16 hrs by western blot analysis; format: cell-based; details: dose 0.0001-1 µM; outline: as §1
[22] = target: T2, von Hippel-Lindau disease tumor suppressor/E3 ubiquitin-protein ligase XIAP (Homo sapiens); test: PROTAC activity at VHL/IAP in human MM1.S cells assessed as induction of XIAP degradation incubated for 16 hrs by western blot analysis; format: cell-based; outline: as §1
[23] = target: T3, von Hippel-Lindau disease tumor suppressor/Baculoviral IAP repeat-containing protein 3 (Homo sapiens); test: PROTAC activity at VHL/IAP in human MM1.S cells assessed as induction of cIAP2 degradation at 1 uM incubated for 16 hrs followed by drug wash-out for 72 hrs by western blot analysis; format: cell-based; outline: as §3
[24] = target: T3, von Hippel-Lindau disease tumor suppressor/Baculoviral IAP repeat-containing protein 3 (Homo sapiens); test: PROTAC activity at VHL/IAP in human MM1.S cells assessed as induction of cIAP2 degradation incubated for 16 hrs by western blot analysis; format: cell-based; outline: as §1
[25] = target: T1, von Hippel-Lindau disease tumor suppressor/Baculoviral IAP repeat-containing protein 2 (Homo sapiens); test: PROTAC activity at VHL/IAP in human MM1.S cells assessed as induction of cIAP1 degradation at 100 nM incubated for 3 hrs by diaPASEF-based analysis; format: cell-based; outline: as §6
[26] = target: T4, von Hippel-Lindau disease tumor suppressor/IAP (Homo sapiens); test: PROTAC activity at VHL/IAP in XIAP knock-out human MM1.S cells assessed as induction of VHL30 degradation at 0.1 uM incubated for 16 hrs by western blot analysis; format: cell-based; outline: as §5
[27] = target: T1, von Hippel-Lindau disease tumor suppressor/Baculoviral IAP repeat-containing protein 2 (Homo sapiens); test: PROTAC activity at VHL/IAP in human MM1.S cells assessed as induction of cIAP1 degradation at 1 uM incubated for 16 hrs followed by drug wash-out for 72 hrs by western blot analysis; format: cell-based; outline: as §3
[28] = target: Protein cereblon-IAP (Homo sapiens) (UniProt P98170+Q13489+Q13490+Q96SW2); test: PROTAC activity at CRBN/IAP in human MM1.S cells assessed as induction of CRBN degradation at 100 nM incubated for 3 hrs by diaPASEF-based analysis; format: cell-based
Protein cereblon-IAP (Homo sapiens), sequence (P98170 whole entry, looked up): as the sequence (P98170 whole entry, looked up) above
Protein cereblon-IAP (Homo sapiens), sequence (Q13489 whole entry, looked up): as the sequence (Q13489 whole entry, looked up) above
Protein cereblon-IAP (Homo sapiens), sequence (Q13490 whole entry, looked up): as the sequence (Q13490 whole entry, looked up) above
Protein cereblon-IAP (Homo sapiens), sequence (Q96SW2 whole entry, looked up): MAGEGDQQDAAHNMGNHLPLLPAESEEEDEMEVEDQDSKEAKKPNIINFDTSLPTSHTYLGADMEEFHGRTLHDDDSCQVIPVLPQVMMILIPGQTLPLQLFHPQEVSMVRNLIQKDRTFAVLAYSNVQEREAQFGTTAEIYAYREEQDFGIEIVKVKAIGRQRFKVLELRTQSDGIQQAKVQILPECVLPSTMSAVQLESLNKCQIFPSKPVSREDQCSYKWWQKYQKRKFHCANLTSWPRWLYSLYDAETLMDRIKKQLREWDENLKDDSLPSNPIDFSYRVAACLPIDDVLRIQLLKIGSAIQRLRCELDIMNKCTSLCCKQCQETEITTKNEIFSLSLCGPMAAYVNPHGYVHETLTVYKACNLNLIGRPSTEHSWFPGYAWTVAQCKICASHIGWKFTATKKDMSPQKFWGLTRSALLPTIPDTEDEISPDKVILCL
Outline: (§7)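 MM.1S cells exposed to DMSO or 0.1 μM compound for 3 h, then washed with PBS and snap-frozen. Lysed in 8 M urea/EPPS pH 8.5 buffer. 50 μg protein reduced, alkylated, precipitated, then digested with LysC and trypsin. Analysed by diaPASEF on timsTOF Pro2. Missing values imputed from a Gaussian distribution; log2 fold change versus DMSO with limma statistics.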

[29] = target: Protein cereblon/Zinc finger protein Aiolos (Homo sapiens) (UniProt Q96SW2+Q9UKT9); test: PROTAC activity at CRBN/IKZF3 in human MM1.S cells assessed as induction of IKZF3 degradation at 100 nM incubated for 3 hrs by diaPASEF-based analysis; format: cell-based; outline: as §7
Protein cereblon/Zinc finger protein Aiolos (Homo sapiens), sequence (Q96SW2 whole entry, looked up): as above
Protein cereblon/Zinc finger protein Aiolos (Homo sapiens), sequence (Q9UKT9 whole entry, looked up): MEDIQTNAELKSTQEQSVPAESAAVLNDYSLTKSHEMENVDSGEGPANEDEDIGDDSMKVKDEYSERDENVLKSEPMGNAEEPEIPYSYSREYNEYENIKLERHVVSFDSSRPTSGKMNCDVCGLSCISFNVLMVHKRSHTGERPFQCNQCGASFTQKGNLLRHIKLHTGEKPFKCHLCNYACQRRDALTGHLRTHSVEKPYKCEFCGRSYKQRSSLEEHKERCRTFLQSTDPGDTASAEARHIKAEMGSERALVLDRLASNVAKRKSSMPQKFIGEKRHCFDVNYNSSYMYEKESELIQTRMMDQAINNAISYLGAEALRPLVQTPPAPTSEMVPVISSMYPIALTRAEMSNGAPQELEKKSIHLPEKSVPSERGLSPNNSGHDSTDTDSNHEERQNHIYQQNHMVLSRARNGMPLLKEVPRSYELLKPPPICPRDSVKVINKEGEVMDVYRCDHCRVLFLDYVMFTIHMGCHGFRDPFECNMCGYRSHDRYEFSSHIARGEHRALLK

[30] = target: Protein cereblon/E3 ubiquitin-protein ligase XIAP (Homo sapiens) (UniProt P98170+Q96SW2); test: PROTAC activity at CRBN/IAP in human MM1.S cells assessed as induction of XIAP degradation at 0.1 uM incubated for 3 hrs by diaPASEF-based proteomics analysis; format: cell-based; outline: as §7
Protein cereblon/E3 ubiquitin-protein ligase XIAP (Homo sapiens), sequence (P98170 whole entry, looked up): as the sequence (P98170 whole entry, looked up) above
Protein cereblon/E3 ubiquitin-protein ligase XIAP (Homo sapiens), sequence (Q96SW2 whole entry, looked up): as the sequence (Q96SW2 whole entry, looked up) above

[31] = target: Protein cereblon/Baculoviral IAP repeat-containing protein 3 (Homo sapiens) (UniProt Q13489+Q96SW2); test: PROTAC activity at CRBN/IAP in human MM1.S cells assessed as induction of cIAP2 degradation at 100 nM incubated for 3 hrs by diaPASEF-based analysis; format: cell-based; outline: as §7
Protein cereblon/Baculoviral IAP repeat-containing protein 3 (Homo sapiens), sequence (Q13489 whole entry, looked up): as the sequence (Q13489 whole entry, looked up) above
Protein cereblon/Baculoviral IAP repeat-containing protein 3 (Homo sapiens), sequence (Q96SW2 whole entry, looked up): as the sequence (Q96SW2 whole entry, looked up) above

[32] = target: von Hippel-Lindau disease tumor suppressor (Homo sapiens) (UniProt P40337); test: Induction of VHL degradation in human MM1.S cells at 100 nM incubated for 3 hrs by diaPASEF-based analysis; format: cell-based; outline: as §7
von Hippel-Lindau disease tumor suppressor (Homo sapiens), sequence (P40337 whole entry, looked up): as the sequence (P40337 whole entry, looked up) above

[33] = target: Protein cereblon/Baculoviral IAP repeat-containing protein 2 (Homo sapiens) (UniProt Q13490+Q96SW2); test: PROTAC activity at CRBN/IAP in human MM1.S cells assessed as induction of cIAP1 degradation at 100 nM incubated for 3 hrs by diaPASEF-based analysis; format: cell-based; outline: as §7
Protein cereblon/Baculoviral IAP repeat-containing protein 2 (Homo sapiens), sequence (Q13490 whole entry, looked up): as the sequence (Q13490 whole entry, looked up) above
Protein cereblon/Baculoviral IAP repeat-containing protein 2 (Homo sapiens), sequence (Q96SW2 whole entry, looked up): as the sequence (Q96SW2 whole entry, looked up) above

[34] = target: Cereblon/Ikaros (Homo sapiens) (UniProt Q96SW2+Q13422); test: PROTAC activity at CRBN/IKZF1 in human MM1.S cells assessed as induction of IKZF1 degradation at 100 nM incubated for 3 hrs by diaPASEF-based analysis; format: cell-based; outline: as §7

CN[C@@H](C)C(=O)N[C@H](C(=O)N1C[C@@H](Oc2cccc(OCCCCC(=O)N[C@H](C(=O)N3C[C@H](O)C[C@H]3C(=O)N[C@@H](C)c3ccc(-c4scnc4C)cc3)C(C)(C)C)c2)C[C@H]1C(=O)N[C@@H]1CCCc2ccccc21)C1CCCCC1
Activity [1]: Dose-Dependent Effect | Activity [2]: 100% | Activity [3]: 100% | Activity [4]: Active | Activity [5]: inactive | IC50 [6]: 8 nM | Activity [7]: inactive | IC50 [8]: 1.6 nM | Activity [9]: Active | Activity [10]: 100% | Activity [11]: inactive | Activity [12]: inactive | Activity [13]: inactive | Activity [14]: inactive | Activity [15]: inactive | Activity [16]: inactive | Activity [17]: Active | Activity [18]: Active | Activity [19]: Active | Activity [20]: inactive | Activity [21]: Dose-Dependent Effect | Activity [22]: Dose-Dependent Effect | Activity [23]: Active | Activity [24]: Dose-Dependent Effect | Activity [25]: Active | Activity [26]: Active | Activity [27]: Active

CN[C@@H](C)C(=O)N[C@H](C(=O)N1C[C@@H](Oc2cccc(OCCCCCCOCCCCCCOCCCCCCNc3cccc4c3C(=O)N(C3CCC(=O)NC3=O)C4=O)c2)C[C@H]1C(=O)N[C@@H]1CCCc2ccccc21)C1CCCCC1 (some centres undefined)
Activity [28]: inactive | Activity [29]: inactive | Activity [30]: Active | Activity [31]: inactive | Activity [32]: inactive | Activity [33]: inactive | Activity [34]: inactive
